# Bioassay records: PubChem, several laboratories
# Sampled rows, rich in hits. Any-hit rate of the full collection: about 7.1%.
# H69AR growth 86K – growth inhibitors of human H69AR lung tumor cells | viability, % at 10 µM | H69AR lung tumor viability, ATP luminescence, 72 h; stronger effect = lower value | AID 598 | actives 6% (n = 85,000);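 active = viability at or below 40%; inactive = viability above 40%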;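 note: multidrug resistant small cell line overexpressing MRP-1 efflux transporter; 100% = mean luminescence of untreated control wells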
# HCT116 bCat-KO – beta-catenin-lacking colon tumor cell growth suppression | HCT116 beta-catenin knockout viability, CellTiter-Glo, 60 h; stronger effect = lower value | viability, % at 10 µM | actives 1.5% (n = 140,000) | AID 818;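 active = viability at or under a set limit, the compound median less 4 SD, cut at about 6% in these data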;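 note: 0% = Hyamine 1622 control at 20 µM and 100% = untreated cell control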
# Cav3 T inh – blocks human Cav3.2 T-type calcium channel. Cav3.2-expressing cells, Fluo-4 calcium fluorescence FDSS; stronger effect = lower value. B-score at 10 µM. actives 4% (n = 100,000);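 active = single-dose well whose peak fluorescence ratio is a statistical outlier from its plate by either plate-standardised score or position-corrected B-score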
# HCT116 PTEN-null – suppresses growth of cells with PTEN deletion; HCT116 PTEN-null viability, CellTiter-Glo, 60 h; stronger effect = lower value; viability, % at 10 µM; actives 1.2% (n = 140,000);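 active = viability at or below a set limit, 4 SD under the median of all tested compounds, cut at about 3.7% in these data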;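 note: PTEN knockout HCT116 line with beta catenin targeted HCT116 as companion control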
# Fibroblast inh – blocks proliferation of human lung fibroblasts. LL 47 human lung fibroblast viability, ATP luminescence; stronger effect = lower value. viability, % at 10 µM. actives 1.1% (n = 85,000);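 active = viability at or below 50% in the single dose screen; inactive = viability above 50%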;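 note: compound exposure lasted 72 h before the ATP readout; 100% = median luminescence of untreated cell-only wells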
#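 test system = LL 47 human lung fibroblasts | amount = 1,150 fibroblasts seeded per well | medium = 15% FBS in IMEM | times = overnight cell rest, 72 h compound treatment at 37 °C | measured by = CellTiter-Glo luminescence measuring cellular ATP | read-out = viability percentage against median untreated-cell control | benchmarks = cell-only wells, no compound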
# HUVEC prolif 384 – inhibitors of human endothelial cell proliferation | HUVEC proliferation, CellTiter-Glo luminescence, 72 h; stronger effect = lower value | viability, % at 10 µM (by protocol) | actives 1.1% (n = 86,000);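 active = viability at or below 30%; inactive = viability above 30%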;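 note: 100% = median luminescence of DMSO-only cell control wells on each plate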
# * = called active by the depositor; x = not tested or not shown.
SMILES,H69AR growth 86K,HCT116 bCat-KO,Cav3 T inh,HCT116 PTEN-null,Fibroblast inh,HUVEC prolif 384
COc1ccc(-c2nc(C#N)c(NCc3ccccc3Cl)o2)cc1OC,5.7*,23,-0.13,6,93,59
Cc1cccc(CSc2cccc3cccnc23)c1,x,4.9*,-0.78,2.8*,x,x
Clc1ccccc1CNc1ncnc2nc[nH]c12,60,87,-1.1,86,106,93
COc1cc2cc(CN(Cc3ccc4c(c3)OCO4)C(=O)c3ccco3)c(=O)[nH]c2cc1OC,52,x,-0.71,x,100,87
CNC(=O)COc1ccccc1C(=O)Nc1ccc2c(c1)oc1ccccc12,55,84,0.16,88,101,103
C=C(CC)C(=O)c1ccc(OCC(=O)O)c(Cl)c1Cl,12*,72,1.7,72,60,57
CCOC(=O)c1c(NC(=O)COC(=O)c2nc(Cl)ccc2Cl)sc2c1CCC2,x,76,x,70,x,x
CCCCOC(=O)Cn1c(=N)n(CCN2CCOCC2)c2ccccc21,95,x,0.26,x,105,101
C/C(=N\NC(=O)CC1N=C(Cc2ccccc2)NNC1=O)c1ccccc1 (stereo not drawn),89,109,0.75,100,106,100
COc1cccc(NC(=O)CSc2nnc(-c3cc(C)n(-c4ccccc4)c3C)o2)c1,80,71,-3.6*,59,85,58
CCc1cc(SC#N)cc(CC)c1NC(=O)CCl,x,1.9*,x,1.6*,x,x
O=C(NC1CCCCC1)N(C1=NCCCCC1)c1ccc(Br)cc1,x,89,x,90,x,x
O=C(Cc1ccc(S(=O)(=O)N2CCOCC2)s1)Nc1ccc2c(c1)CCC2,56,95,-6.1*,82,104,91
CCOC(=O)COc1ccc(/C=C2\NC(=S)N(CC)C2=O)cc1,x,91,x,82,x,x
COc1ccc(Oc2ccc(/C=C/C(=O)c3ccc(O)cc3)cc2[N+](=O)[O-])cc1,x,1.4*,x,1.3*,x,x
Nc1nc(Cl)cc(Sc2ccc3ccccc3c2)n1,x,37,0.1,33,x,x
COc1ccccc1CC(=O)Nc1ccc(-c2noc(COc3ccc(Br)cc3)n2)cc1,19*,93,0.67,93,83,86
O=C(CSc1nnnn1C1CCCCC1)N1c2ccccc2Sc2ccccc21,74,81,-6*,82,91,100
COc1ccc(-c2nnc(SCC(=O)N(Cc3ccccc3)C(C)(C)C)o2)cc1OC,77,37,-7.1*,43,95,88
CCOC(=O)c1c(C)c(C(=O)Nc2ccc3c(c2)OCCO3)c(C)n1CC,20*,30,-1.7,31,91,75
CCOC(=O)c1c(/N=C/N(C)C)sc(/C=N/Nc2ccccc2)c1-c1ccc(Cl)cc1,x,70,x,68,x,x
Cc1oc(-c2ccccc2F)nc1CN1CCC(C(=O)NCc2ccco2)CC1,38*,78,-1.5,89,101,101
C=CCN1C(c2ccc(OCC)cc2)=CS/C1=C(\C#N)c1nnc2n1CCCCC2,34*,60,-0.053,66,100,68
C(=C\c1nc(N2CCCC2)c2ccccc2n1)/c1ccccc1,x,1.8*,x,2.2*,x,x
Cc1[nH]c2ccccc2c1/C=C/c1nc2ccccc2c(=O)n1-c1ccc([N+](=O)[O-])cc1,x,56,x,34,x,x
SMILES,H69AR growth 86K,HCT116 bCat-KO,Cav3 T inh,HCT116 PTEN-null,Fibroblast inh,HUVEC prolif 384
Clc1ccc(OCc2nnc(SCCN3CCCCC3)n2Cc2ccco2)cc1,15*,10,0.15,16,85,75
Cc1cccc(C2(c3cccc(C)c3)CC2C(=O)Nc2ccc([N+](=O)[O-])cc2O)c1 (stereo not drawn),x,5.9*,x,6,x,x
COc1cc(-c2nc(-c3ccc(NC(=O)c4ccc(Br)o4)cc3)no2)cc(OC)c1OC,4.5*,24,-1,19,92,32
COc1ccc(N(CC(=O)NCCSc2ccccn2)S(C)(=O)=O)cc1Cl,93,88,1.8,94,94,108
CCOc1cc(S(=O)(=O)N2CCC(C(N)=O)CC2)ccc1F,96,96,0.66,101,96,99
O=C(CSc1nnc(-c2ccco2)n1-c1ccccc1)N1CCc2ccccc21,78,x,x,x,102,88
Cc1cc(C)n(-c2nc(Nc3ccccc3C(F)(F)F)nc(-n3nc(C)cc3C)n2)n1,8.1*,2.9*,-3.1,3.5*,27*,15*
CCCn1c(=O)n(C)c(=O)c2c(SCC(=O)NC34CC5CC(CC(C5)C3)C4)nc(CC(C)C)nc21,x,44,x,51,x,x
Cc1ccc(-c2cc(C(F)F)nc(NCc3cccnc3)n2)cc1,61,15,-4.4*,36,81,82
COc1ccc(OC)c(S(=O)(=O)N(C)CC(=O)N2CCN(c3ccccc3F)CC2)c1,67,93,0.49,95,98,95
COC(=O)Cc1ccc(NC(=O)c2ccc(C(C)(C)C)cc2)cc1,67,11,-5.2*,12,79,66
CC1=C(C(=O)OCCOc2ccccc2)C(c2ccc(C)o2)C2=C(CC(C)(C)CC2=O)N1 (stereo not drawn),101,64,-7.1*,66,92,85
Clc1ccc(SCc2nc3ccccc3[nH]2)cc1,x,27,-4.5*,33,x,x
CCn1c(SCC(=O)NC(C)c2ccccc2)nc2ccccc21 (stereo not drawn),x,102,-1.5,96,x,x
CCC1CCC(c2nnc(-c3ccc([N+](=O)[O-])cc3)o2)CC1 (stereo not drawn),x,82,x,82,x,x
COc1ccccc1-c1cc(-c2cc(Cl)ccc2O)n[nH]1,82,37,x,55,91,92
COCCN1CCN(C(=O)c2ccc3c(c2)S(=O)(=O)c2ccccc2C3=O)CC1,x,x,0.93,x,x,x
Cc1c(N=C2SCC(=O)N2/N=C\c2ccc(Br)cc2)c(=O)n(-c2ccccc2)n1C,x,85,x,87,x,x
Cc1csc(NC(=O)CSc2nnc(-c3ccc(S(=O)(=O)N4CCCC4)cc3)o2)n1,34*,72,0.58,73,96,113
COc1ccc([N+](=O)[O-])cc1N(CC(O)CN(CC(C)C)CC(C)C)S(=O)(=O)c1ccccc1 (stereo not drawn),x,50,-3.9*,54,x,x
COc1ccc(Nc2ncc(C(=O)N3CCC(C(N)=O)CC3)c3ccccc23)cc1,101,91,0.42,102,101,94
CC1CCN(c2nc3ccc(C(=O)N4CCN(Cc5ccccc5)CC4)cc3s2)CC1,81,35,-5.8*,34,96,82
O=C(Nc1nc(-c2ccccc2)cs1)C1CCCN(S(=O)(=O)c2cccc([N+](=O)[O-])c2)C1 (stereo not drawn),x,63,-6.1*,67,x,x
